Screening results from PubChem BioAssay.
Diaph inh CS: counter-screen for diaphorase-based assays: diaphorase inhibitors and chemical oxidizers; diaphorase resazurin-to-resorufin fluorescence, NADH, 16 min; bacterial (C. kluyveri) enzyme, not human; inhibition, % at 20 µM; 190,000 compounds, 0.69% hits; AID 1217;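 active = primary screen inhibition at 20 µM above a set limit, cut at about 50% in these data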;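 note: plate controls were DMSO with full reaction for no effect and wells lacking NADH for full effect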
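Detection: fluorescence of resorufin formed from resazurin, Ex 544/Em 590 nm; test system: Clostridium kluyveri diaphorase enzyme; amount: 0.14 U/mL diaphorase, enzyme working solution; times: 16-min room-temperature incubation before reading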
ROMK primary: modulators of human ROMK potassium channel | 130,000 compounds, 2% hits | B-score at 10 µM | Tet-inducible ROMK, thallium flux fluorescence; actives lie on both sides | P48048;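 active = signal ratio slope over the read window, or its plate-corrected B-score, at least 3 SD from the plate mean, either direction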;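 note: B-score of the F/F0 ratio slope over 7 to 12 s after thallium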
G6PDH counter: L. mesenteroides G6PDH inhibition counter-screen | 200,000 compounds, 0.12% hits | inhibition, % at 5 µM | Purified L. mesenteroides G6PDH, diaphorase/resazurin coupled fluorescence, 45 min; in the data active = inhibition above about 50%
PMI act: phosphomannose isomerase (human) activation; purified human PMI, coupled resazurin fluorescence, 20 min; active compounds read high; 1 = vehicle control, 0 substrate-free wells; activation factor at 20 µM; 190,000 compounds, 0.005% hits; AID 1214;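 active = activation factor of 2 or more at 20 µM, relative to plate controls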
Target sequence (P34949 whole entry, looked up): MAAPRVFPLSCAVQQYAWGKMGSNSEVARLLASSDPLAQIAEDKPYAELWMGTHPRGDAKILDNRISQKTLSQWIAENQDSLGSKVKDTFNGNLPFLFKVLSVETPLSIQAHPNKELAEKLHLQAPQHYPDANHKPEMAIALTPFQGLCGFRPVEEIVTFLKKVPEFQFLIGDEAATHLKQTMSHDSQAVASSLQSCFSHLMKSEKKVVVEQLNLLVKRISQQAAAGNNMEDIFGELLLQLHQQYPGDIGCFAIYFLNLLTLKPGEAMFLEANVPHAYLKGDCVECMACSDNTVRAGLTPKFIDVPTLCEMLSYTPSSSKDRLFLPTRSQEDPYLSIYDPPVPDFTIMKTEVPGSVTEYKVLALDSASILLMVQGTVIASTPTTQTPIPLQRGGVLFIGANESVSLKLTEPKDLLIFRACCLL
PMI act satM6P: increases human PMI activity with near-saturating mannose 6-phosphate; P34949; coupled PMI enzyme assay, resazurin fluorescence, 20 min; active compounds read high; 1 = untreated enzyme, 0 = substrate-free blank; activation factor at 20 µM; 190,000 compounds, 0.34% hits; AID 1216;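 active = activation factor of 2 or more at 20 µM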
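Test system: human phosphomannose isomerase with PGI, G6PDH, diaphorase coupling enzymes; Amount: PMI at 15 ng/mL final; Reagent: Mannose-6-phosphate 1.0 mM (near-saturating) plus 0.22 mM NADP+; Timing: 20 min, room temperature; Technique: resorufin fluorescence at Ex 544/Em 590 nm; Dosing: 20 µM single dose.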
Diaphorase act: activates diaphorase or chemically reduces, flagging diaphorase assay artifacts; Diaphorase/resazurin coupled assay, resorufin fluorescence, 16 min; active compounds read high; 1 = vehicle wells, 0 = NADH-free wells; activation factor at 20 µM; 190,000 compounds, 0.005% hits; AID 1229;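 active = diaphorase activity raised at least twofold by the compound at 20 µM; inactive = activation factor below 2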
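Test system: Clostridium kluyveri diaphorase, purified enzyme. Buffer or medium: 50 mM HEPES pH 7.4 buffer plus MgCl2 and Tween 20. Also added: 0.114 mM NADH and 0.1 mM resazurin, final amounts. Dosing: compound 20 µM once, DMSO 1%. Schedule: 16 min enzyme reaction, ambient temperature. Detection: fluorescence of resorufin, 544 nm excitation, 590 nm emission.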
ROMK retest: confirmation of human ROMK potassium channel modulators. AID 1917. 3,000 compounds, 54% hits. normalized thallium flux (F/F0 slope) at 10 µM. ROMK thallium flux, fluorescence ratio; active compounds read low. shares compounds with ROMK primary;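 active = Flux at 10 µM at least 3 SD below or above vehicle control mean in one or both replicates; inconclusive = no clear call, values can overlap the other calls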
* = called active by the depositor; u = inconclusive; x = not tested or not shown. Shown are actives, neighbours in structure and some others; about 2.2% of the full set was active somewhere.

SMILES	Diaph inh CS	ROMK primary	G6PDH counter	PMI act	PMI act satM6P	Diaphorase act	ROMK retest
COc1ccccc1NC(=O)/C=C/c1ccc2c(c1)OCO2	13	5.1*	5	1	0.9	0.9	0.091
CCOC(=O)c1cc(-c2ccc(/C=N\n3cnnc3)o2)ccc1Cl	14	x	-35	0.9	0.9	0.9	0.066*
COc1cccc(C(=O)NC2CC3CCCC(C2)N3CC(=O)Nc2ccc(N(C)C)cc2)c1 (centres undefined)	11	x	4	0.9	1	0.9	x
Cc1cccc(C(=O)Nc2ccc(C(=O)/C=C/c3cccnc3)cc2)c1	-9	-2.4*	3	0.9	1.1	1.1	u
CSc1nsc(SC)c1C(=O)N1CCN(S(=O)(=O)c2ccc(C)cc2)C1C(C)C (centres undefined)	21	-3.5*	2	1	0.9	0.8	0.064*
CCOC(=O)C(C)c1nc2ccccc2[nH]c1=O (centres undefined)	0	-1.3	4	0.9	0.9	1	x
O=C(CSCc1ccc(F)cc1)NCc1ccc(F)cc1	11	3*	2	1.1	1.1	0.9	0.079
O=C(CN1CCN(Cc2ccccc2)CC1)Nc1ccc([N+](=O)[O-])cc1C(=O)Nc1ccccc1F	21	x	-16	0.8	0.9	0.8	0.058*
Cc1ccc(S(=O)(=O)NC2=NCN(C3CCCCC3)CN2)cc1	1	x	1	1	1.1	1	u
CCc1ccc(N2C(=O)Cc3c2nc(N)c(C#N)c3N)cc1	36	0.039	-1	0.8	0.9	0.6	x
CC(C)(C)n1nnnc1SCC(=O)Nc1nn(-c2ccccc2)nc1C(N)=O	14	0.98	-5	1	1	0.9	x
CC(NCC(O)COCc1ccc(Cl)cc1)c1ccccc1 (centres undefined)	7	-2*	5	1.2	1.2	0.9	0.049*
COc1ccc(NC(=S)N/N=C/c2cccn2Cc2ccc(F)cc2)cc1	9	-0.76	-8	1	1	0.9	x
COc1cc(N2CCCC2)c(OC)cc1/C=c1/sc2nc3ccccc3n2c1=O	26	-2.5	4	0.8	0.5	0.7	0.051*
CCC(C)(C)NC(=O)C(c1cccc(OC)c1OC)N(CCC(C)C)C(=O)CCC(=O)Nc1cc(C)on1 (centres undefined)	2	-2.5*	10	1	1	1	0.063*
Cc1ccc(Cn2c(=N)n(CC(=O)c3ccccc3)c3ccccc32)cc1	-19	-5.2*	8	1.1	1.1	1.2	0.052*
O=C1N=C(N2CCOCC2)S/C1=C/c1ccc(-c2ccccc2Cl)o1	7	x	-36	0.9	1	0.9	0.056*
CN(Cc1ccccc1)c1ccc2nnc(-c3ccccc3)n2n1	12	-3.7*	4	1	1	0.9	0.065*
O=C(NCC1CCCO1)C(c1ccc(F)cc1)N(CC1CCCO1)C(=O)c1ccc(-c2ccccc2)[nH]1 (centres undefined)	-7	-3.2*	1	1	1.1	1.1	0.059*
COP(=O)(CC(=O)c1ccccc1)CC(=O)c1ccccc1	3	-0.17	11	1	1	1	x
O=c1cc(N2CCCCC2)c2ccccc2o1	13	-1.4	13	0.9	0.9	0.9	x
O=C(O)C1OC(Oc2cc3oc(-c4ccccc4)cc(=O)c3c(O)c2O)C(O)C(O)C1O (centres undefined)	24	-0.01	30	1	1.2	0.8	x
O=C(CN1C(=O)NC2(CCCC2)C1=O)N1CCc2ccccc2C1	9	2.2*	6	1	0.9	0.9	0.087
O=c1cc(O)sc2ccccc12	13	0.095	5	0.8	0.9	0.9	x
Cc1ccc(CNCC(=O)Nc2cccc(S(=O)(=O)NC3=NCCCCC3)c2)cc1	19	-2.6*	0	1	1	0.8	0.064*
SMILES	Diaph inh CS	ROMK primary	G6PDH counter	PMI act	PMI act satM6P	Diaphorase act	ROMK retest
Cc1ccc(-n2cc(CN3CCC(CO)(Cc4ccccc4)CC3)cn2)cc1	2	-5.2*	8	1	1	1	0.059*
O=[N+]([O-])c1nn(-c2ccc3c(c2)OCCO3)n(O)c1=NC1CCCCC1	13	0.086	-1	0.9	1	0.9	x
O=C(Nc1ccc(F)cc1)Nc1ccc(NC(=O)c2ccccc2O)cc1	x	-11*	x	x	x	x	0.079
O=C(O)C(Cc1c[nH]c2ccccc12)N1Cc2ccccc2C1=O (centres undefined)	-4	x	1	1	1	1	x
COC(=O)Cc1csc(Nc2ccc(F)c(Cl)c2)n1	9	0.021	0	1.1	1	0.9	x
Cn1cnnc1SCc1ccc(C(=O)N/N=C/c2cccs2)cc1	11	0.00058	-2	0.9	1	0.9	x
CCn1c(O)c(/C=N/N=C2CCCC2)c2ccc(C3=NNC(=O)CC3)cc21	14	0.52	5	1	1	0.9	x
CC(C)(C)NC(=O)COC(=O)/C=C/c1ccccc1[N+](=O)[O-]	6	1.4	-2	1	1	0.9	x
CC(C)C(NC(=O)OCc1ccccc1)C(=O)N1CCOCCOCCOCC1 (centres undefined)	13	x	5	1	1	0.9	x
COc1cccc2cc(C(=O)Nc3ccc(S(=O)(=O)NCC4CCCO4)cc3)c(=O)oc12 (centres undefined)	x	0.43	x	x	x	x	x
CCCCCCCn1c(C)nnc1-c1cnn(C)c1N	5	-0.042	3	1.1	1.1	1	x
O=S(=O)(Nc1nc2c(s1)CCCC2)c1ccc(F)cc1	18	-1.2	2	0.9	0.9	0.8	x
CSc1ccccc1NC(=O)CN1CCCCC1	4	-0.32	4	0.9	0.9	1	x
COc1ccc(/C=C\c2cc(OC)c(OC)cc2CC[N+](C)(C)C)cc1OC	7	0.19	15	0.8	0.8	0.9	x
Cc1nnc(N/N=C/c2ccc(-c3ccccc3F)o2)n1N	5	-2.5*	8	1.4	0.7	0.9	0.059*
